This note sets out measurements from ChEMBL document CHEMBL3271971, “Antineoplastic and biochemical properties of arylsulfonylhydrazones of 2-formylpyridine N-oxide” (J Med Chem, 1976).

The structures appear in SMILES notation.

Data set [1] in a line: Antineoplastic activity against mouse Hepa129 cells allografted in C3H mouse assessed as average survival at 60 mg/kg administered qd for 6 days (reference value: 18 +/- 0.6 days). It counts as functional. In outline:
(§1)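 Ascitic tumours were transplanted from an appropriate donor mouse carrying a 7-day tumour growth. Drug was given at 10–60 mg/kg/day for six consecutive days. Sensitivity was judged by prolongation of survival time relative to untreated tumour-bearing controls. Mice were weighed throughout, and percentage weight change from onset to end of therapy indicated toxicity.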

Data set [2] concerns L1210. Put plainly: Antineoplastic activity against mouse L1210 cells allografted in BDF1 mouse assessed as average survival at 40 mg/kg administered qd for 6 days (reference value: 8.2 +/- 0.4 days). Format: functional. The gist of the method: as §1
Data set [3] has as its system Mus musculus. Put plainly: Effect on RNA synthesis in tumor of CD-1 mouse allografted with mouse S180A cells assessed as [3H]-uridine incorporation at 80 mg/kg, ip pretreated for 6 hrs followed by radiotracer-addition measured after 1 hr relative to control. Format: functional. Conditions: route intraperitoneal. In outline: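 Mice bearing 6-day Sarcoma 180 ascites implants received a single ip dose of 80 mg/kg. At the stated pretreatment time they were given ip tracer: 200 μg thymidine-3H, 200 μg uridine-3H or 125 μg DL-leucine-14C. After 1 h of incorporation, specific radioactivity of DNA, RNA or protein was read as % of control incorporation.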

A short description of data set [4]: Antineoplastic activity against mouse Hepa129 cells allografted in C3H mouse assessed as average survival at 40 mg/kg administered qd for 6 days (reference value: 18 +/- 0.6 days). Format: functional. In outline: as §1
Data set [5] deals with Mus musculus. Put plainly: Toxicity in BDF1 mouse allografted with mouse L1210 cells assessed as change in body weight at 20 mg/kg administered qd for 6 days (reference value: 13.6%). It counts as organism-based. Set-up: dose 20 mg/kg. Conditions: in vivo, 144 h. In outline:
(§2)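 Ascitic tumors were transplanted from a donor mouse bearing a 7-day tumor. Daily doses were given for six consecutive days. Percentage body-weight change from onset to termination of therapy served as the index of drug toxicity.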

Data set [6] has as its system Ehrlich. The data set can be described thus: Antineoplastic activity against mouse EAC cells allografted in CD-1 mouse assessed as mouse survival at 60 mg/kg administered qd for 6 days measured for 50 days relative to control. Format: functional. In outline: as §1
Data set [7] relates to Mus musculus. The data set can be described thus: Toxicity in BDF1 mouse allografted with mouse L1210 cells assessed as change in body weight at 60 mg/kg administered qd for 6 days (reference value: 13.6%). It counts as organism-based. Set-up: dose 60 mg/kg. Conditions: in vivo, 144 h. In outline: as §2

Turning to `Cc1ccc(S(=O)(=O)N/N=C/c2cccc[n+]2[O-])cc1`, the Survival in data set [1] was found to be 29.4 days; in data set [2] it was 9.2 days; in data set [4] it was 24.8 days. The Activity in data set [3] is on record as 50%; in data set [5] it was 10.6%; in data set [7], -5.8%. In addition, the survival at 60 mg/kg in data set [6] turned out to be 40%.
